According to ChEMBL document CHEMBL1153146, “Novel potent apoA-I peptide mimetics that stimulate cholesterol efflux and pre-beta particle formation in vitro” (Bioorg Med Chem Lett, 2010):
≈ marks a conversion by molar mass, not a printed value. Starred links: 1 amine or outer side, 2 acyl side, 3 side chain; linkers in the order of their positions; H or OH if unused. Positions of bridges follow the written chain, without caps; N, C: chain ends. Non-standard residues stand in square brackets, D forms with d. Residues, ends and D or L forms follow the SMILES beside them. X1 = O=C([C@@H](CCCCC=[*:3])N[*:1])[*:2]; X2 = O=C([C@H](CCCCCC=[*:3])N[*:1])[*:2]; Aib = CC(C)(N)C(=O)O

Tests used:
RAW264.7 [1] = assay: Induction of [3H]cholesterol efflux in mouse RAW264.7 cells at 30 uM after 24 hrs by scintillation counting; assay type: functional, cell-based
RAW264.7 [2] = assay: Cytotoxicity against mouse RAW264.7 cells after 24 hrs by MTT assay; assay type: cell-based; conditions: RAW264.7, 24 h
Summary of the method: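 RAW macrophage cytotoxicity examined at peptide concentrations up to 160 µM.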

[3] = Toxicity in human RBC assessed as hemolysis; assay type: cell-based, Erythrocyte; conditions: red blood cells (RBC)
Summary of the method: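 Red blood cell lysis assay; cytotoxicity reported as IC50 in µM.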

Plasma [4] = assay: Increase in pre-beta-HDL level in human plasma after 1 hr by ELISA; assay type: functional, cell-free
Summary of the method: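 Peptides were titrated into human plasma, with concentrations expressed in µg/ml, and pre-β-HDL was read out by ELISA using a pre-β antibody.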

Plasma [5] = assay: Incorporation into HDL fraction in wild type mouse plasma at 0.25 mg/ml after 2 hrs by size exclusion chromatography analysis
RAW264.7 [6] = assay: Induction of [3H]cholesterol efflux in mouse RAW264.7 cells after 24 hrs by scintillation counting; assay type: functional, cell-based
Summary of the method: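 Cholesterol efflux from RAW macrophages; EC50 reported in µM as the mean of three experiments.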

RAW264.7 [7] = assay: Induction of [3H]cholesterol efflux in mouse RAW264.7 cells at 100 uM after 24 hrs by scintillation counting; assay type: functional, cell-based
[8] = Toxicity in human RBC assessed as minimum lytic concentration; assay type: cell-based; conditions: erythrocyte
[9] = Mus musculus, RAW264.7, read-out: EC50

Compound	cholesterol efflux (RAW264.7 [1])	IC50 (RAW264.7 [2])	IC50 [3]	further results
CC(C)C[C@H](NC(=O)[C@H](CCCCN)NC(=O)[C@H](CCC(N)=O)NC(=O)[C@H](CCCCN)NC(=O)[C@H]1CCC/C=C\CCC[C@@H](NC(=O)[C@H](CCC(=O)O)NC(=O)[C@H](CC(N)=O)NC(=O)[C@H](CC(C)C)NC(=O)[C@H](CCCCN)NC(=O)[C@H](CCC(=O)O)NC(=O)[C@H](CCCNC(=N)N)NC(=O)[C@H](Cc2ccccc2)NC(=O)[C@H](CCC(=O)O)NC(=O)[C@H](CC(=O)O)NC(=O)[C@H](CC(C)C)NC(=O)[C@@H](NC(=O)[C@@H]2CCCN2)C(C)C)C(=O)N[C@@H](CC(C)C)C(=O)N[C@@H](CCC(=O)O)C(=O)N[C@@H](C)C(=O)N1)C(=O)N[C@@H](CCCCN)C(=O)O	2%	> 160 µM	> 160 µM	
C=CCCCCC[C@H](NC(=O)[C@H](CCC(=O)O)NC(=O)[C@H](CC(N)=O)NC(=O)[C@H](CC(C)C)NC(=O)[C@H](CCCCN)NC(=O)[C@H](CCC(=O)O)NC(=O)[C@H](CCCNC(=N)N)NC(=O)[C@@H](CCCCC=C)NC(=O)[C@H](CCC(=O)O)NC(=O)[C@H](CC(=O)O)NC(=O)[C@H](CC(C)C)NC(=O)[C@@H](NC(=O)[C@@H]1CCCN1)C(C)C)C(=O)N[C@@H](CC(C)C)C(=O)N[C@@H](CCC(=O)O)C(=O)N[C@@H](C)C(=O)N[C@@H](CC(C)C)C(=O)N[C@@H](CCCCN)C(=O)N[C@@H](CCC(N)=O)C(=O)N[C@@H](CCCCN)C(=O)N[C@@H](CC(C)C)C(=O)N[C@@H](CCCCN)C(=O)O		> 160 µM	> 160 µM	IC50 (Plasma [4]): Active; IC50 (Plasma [5]): Active; EC50 (RAW264.7 [6]; [9]): 0.8 µM
C=CCCC[C@@H](NC(=O)[C@H](C)NC(=O)[C@H](CCC(=O)O)NC(=O)[C@H](CC(C)C)NC(=O)[C@@H](CCCC=C)NC(=O)[C@H](CCC(=O)O)NC(=O)[C@H](CC(N)=O)NC(=O)[C@H](CC(C)C)NC(=O)[C@H](CCCCN)NC(=O)[C@H](CCC(=O)O)NC(=O)[C@H](CCCNC(=N)N)NC(=O)[C@H](Cc1ccccc1)NC(=O)[C@H](CCC(=O)O)NC(=O)[C@H](CC(=O)O)NC(=O)[C@H](CC(C)C)NC(=O)[C@@H](NC(=O)[C@@H]1CCCN1)C(C)C)C(=O)N[C@@H](CCCCN)C(=O)N[C@@H](CCC(N)=O)C(=O)N[C@@H](CCCCN)C(=O)N[C@@H](CC(C)C)C(=O)N[C@@H](CCCCN)C(=O)O	3%	> 160 µM	> 160 µM	
C=CCCC[C@H](NC(=O)[C@H](CCC(=O)O)NC(=O)[C@H](CC(N)=O)NC(=O)[C@H](CC(C)C)NC(=O)[C@H](CCCC=C)NC(=O)[C@H](CCC(=O)O)NC(=O)[C@H](CCCNC(=N)N)NC(=O)[C@H](Cc1ccccc1)NC(=O)[C@H](CCC(=O)O)NC(=O)[C@H](CC(=O)O)NC(=O)[C@H](CC(C)C)NC(=O)[C@@H](NC(=O)[C@@H]1CCCN1)C(C)C)C(=O)N[C@@H](CC(C)C)C(=O)N[C@@H](CCC(=O)O)C(=O)N[C@@H](C)C(=O)N[C@@H](CC(C)C)C(=O)N[C@@H](CCCCN)C(=O)N[C@@H](CCC(N)=O)C(=O)N[C@@H](CCCCN)C(=O)N[C@@H](CC(C)C)C(=O)N[C@@H](CCCCN)C(=O)O	7%	> 160 µM	> 160 µM	
CC(C)C[C@H](NC(=O)[C@H](C)NC(=O)[C@H](CCC(=O)O)NC(=O)[C@H](CC(C)C)NC(=O)C(C)(C)NC(=O)[C@H](CCC(=O)O)NC(=O)[C@H](CC(N)=O)NC(=O)[C@H](CC(C)C)NC(=O)[C@H](CCCCN)NC(=O)[C@H](CCC(=O)O)NC(=O)[C@H](CCCNC(=N)N)NC(=O)[C@H](Cc1ccccc1)NC(=O)[C@H](CCC(=O)O)NC(=O)[C@H](CC(=O)O)NC(=O)[C@H](CC(C)C)NC(=O)[C@@H](NC(=O)[C@@H]1CCCN1)C(C)C)C(=O)N[C@@H](CCCCN)C(=O)N[C@@H](CCC(N)=O)C(=O)N[C@@H](CCCCN)C(=O)N[C@@H](CC(C)C)C(=O)N[C@@H](CCCCN)C(=O)O (H-PVLDEFREKLNE[Aib]LEALKQKLK-OH)		> 160 µM	> 160 µM	cholesterol efflux (RAW264.7 [7]): 6%
CC.CC(C)C[C@H](NC(=O)[C@H](C)NC(=O)[C@H](CCC(=O)O)NC(=O)[C@H](CC(C)C)NC(=O)[C@@H]1CCCCC/C=C\CCCC[C@@H](NC(=O)[C@H](CCC(=O)O)NC(=O)[C@H](CC(=O)O)NC(=O)[C@H](CC(C)C)NC(=O)[C@@H](NC(=O)[C@@H]2CCCN2)C(C)C)C(=O)N[C@@H](CCCNC(=N)N)C(=O)N[C@@H](CCC(=O)O)C(=O)N[C@@H](CCCCN)C(=O)N[C@@H](CC(C)C)C(=O)N[C@@H](CC(N)=O)C(=O)N[C@@H](CCC(=O)O)C(=O)N1)C(=O)N[C@@H](CCCCN)C(=O)N[C@@H](CCC(N)=O)C(=O)N[C@@H](CCCCN)C(=O)N[C@@H](CC(C)C)C(=O)N[C@@H](CCCCN)C(=O)O (H-PVLDE[X1]REKLNE[X2]LEALKQKLK-OH; staple (Z) 6-13)		> 160 µM	> 160 µM	EC50 (RAW264.7 [6]; [9]): 2 µM
C[C@@H]1[C@H](O)[C@@H](C)/C=C/C=C/C=C/C=C/C=C/C=C/C=C/[C@H](O[C@@H]2O[C@H](C)[C@@H](O)[C@H](N)[C@@H]2O)C[C@@H]2O[C@](O)(C[C@@H](O)C[C@@H](O)[C@H](O)CC[C@@H](O)C[C@@H](O)CC(=O)O[C@H]1C)C[C@H](O)[C@H]2C(=O)O [AMPHOTERICIN B]				MLC [8]: 2 mg/L (≈ 2.16 µM)
O=C(N[C@H](CO)[C@H](O)c1ccc([N+](=O)[O-])cc1)C(Cl)Cl [CHLORAMPHENICOL]				MLC [8]: > 64 mg/L
H-PVLDEFREKLNEELEALKQKLK-OH		> 160 µM	40 µM	EC50 (RAW264.7 [6]; raw264.7): Not Active
